Test results taken from ChEMBL document CHEMBL4229560, “Increasing C-Terminal Hydrophobicity Improves the Cell Permeability and Antiproliferative Activity of PACE4 Inhibitors against Prostate Cancer Cell Lines” (J Med Chem, 2018).
pIC50, pKi: −log10 of the molar value. Where a SMILES comes first, the peptide text is derived from it. [ ]: non-standard residue; d: D form. Phe(4-guanidino) = N=C(N)Nc1ccc(C[C@H](N)C(=O)O)cc1; Phe(4-NH2) = Nc1ccc(C[C@H](N)C(=O)O)cc1; βAla = NCCC(=O)O

How the values were obtained:
[1] = molecular target: Furin (Homo sapiens, UniProt P09958); assay: Inhibition of recombinant human furin expressed in S2 insect cells using pyroGlu-Arg-Thr-Lys-Arg-AMC peptide as substrate after 1 hr by spectrofluorometry
Chain of Furin (P09958 whole entry): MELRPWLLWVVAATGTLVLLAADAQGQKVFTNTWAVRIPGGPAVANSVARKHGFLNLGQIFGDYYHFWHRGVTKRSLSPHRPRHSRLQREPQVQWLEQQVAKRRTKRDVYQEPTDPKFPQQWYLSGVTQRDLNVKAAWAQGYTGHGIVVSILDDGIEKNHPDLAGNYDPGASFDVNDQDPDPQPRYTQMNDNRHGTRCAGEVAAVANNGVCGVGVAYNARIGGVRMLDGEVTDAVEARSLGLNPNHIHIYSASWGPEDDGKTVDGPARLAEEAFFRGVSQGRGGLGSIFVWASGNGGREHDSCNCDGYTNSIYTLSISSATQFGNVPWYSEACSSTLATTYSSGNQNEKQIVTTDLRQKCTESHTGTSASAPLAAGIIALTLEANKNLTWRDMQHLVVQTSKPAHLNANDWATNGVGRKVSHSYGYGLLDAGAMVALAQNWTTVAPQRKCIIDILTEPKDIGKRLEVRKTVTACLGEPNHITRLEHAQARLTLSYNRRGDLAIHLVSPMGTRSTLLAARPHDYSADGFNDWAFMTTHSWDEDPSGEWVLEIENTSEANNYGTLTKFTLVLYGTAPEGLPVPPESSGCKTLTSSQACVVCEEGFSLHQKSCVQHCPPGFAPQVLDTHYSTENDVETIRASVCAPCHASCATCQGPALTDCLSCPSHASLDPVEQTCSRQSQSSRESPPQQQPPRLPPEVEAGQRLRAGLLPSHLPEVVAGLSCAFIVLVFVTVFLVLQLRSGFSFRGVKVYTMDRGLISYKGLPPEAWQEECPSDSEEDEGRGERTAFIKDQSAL
Procedure, shortened: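 Furin was human recombinant from S2 insect cells, purified. Buffer 100 mM HEPES pH 7.5, 1 mM CaCl2, 1 mM β-mercaptoethanol, 1.8 g/L BSA. Substrate 100 µM per well, inhibitors 0–10 µM, 2 units enzyme. Real-time fluorescence (ex 370/em 460 nm) over 1 h. Ki by Cheng–Prusoff; duplicate or triplicate.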

[2] = molecular target: T1, Proprotein convertase subtilisin/kexin type 6 (Homo sapiens, UniProt P29122); assay: Inhibition of recombinant human PACE4 expressed in S2 insect cells using pyroGlu-Arg-Thr-Lys-Arg-AMC peptide as substrate after 1 hr by spectrofluorometry
T1 sequence (P29122 whole entry): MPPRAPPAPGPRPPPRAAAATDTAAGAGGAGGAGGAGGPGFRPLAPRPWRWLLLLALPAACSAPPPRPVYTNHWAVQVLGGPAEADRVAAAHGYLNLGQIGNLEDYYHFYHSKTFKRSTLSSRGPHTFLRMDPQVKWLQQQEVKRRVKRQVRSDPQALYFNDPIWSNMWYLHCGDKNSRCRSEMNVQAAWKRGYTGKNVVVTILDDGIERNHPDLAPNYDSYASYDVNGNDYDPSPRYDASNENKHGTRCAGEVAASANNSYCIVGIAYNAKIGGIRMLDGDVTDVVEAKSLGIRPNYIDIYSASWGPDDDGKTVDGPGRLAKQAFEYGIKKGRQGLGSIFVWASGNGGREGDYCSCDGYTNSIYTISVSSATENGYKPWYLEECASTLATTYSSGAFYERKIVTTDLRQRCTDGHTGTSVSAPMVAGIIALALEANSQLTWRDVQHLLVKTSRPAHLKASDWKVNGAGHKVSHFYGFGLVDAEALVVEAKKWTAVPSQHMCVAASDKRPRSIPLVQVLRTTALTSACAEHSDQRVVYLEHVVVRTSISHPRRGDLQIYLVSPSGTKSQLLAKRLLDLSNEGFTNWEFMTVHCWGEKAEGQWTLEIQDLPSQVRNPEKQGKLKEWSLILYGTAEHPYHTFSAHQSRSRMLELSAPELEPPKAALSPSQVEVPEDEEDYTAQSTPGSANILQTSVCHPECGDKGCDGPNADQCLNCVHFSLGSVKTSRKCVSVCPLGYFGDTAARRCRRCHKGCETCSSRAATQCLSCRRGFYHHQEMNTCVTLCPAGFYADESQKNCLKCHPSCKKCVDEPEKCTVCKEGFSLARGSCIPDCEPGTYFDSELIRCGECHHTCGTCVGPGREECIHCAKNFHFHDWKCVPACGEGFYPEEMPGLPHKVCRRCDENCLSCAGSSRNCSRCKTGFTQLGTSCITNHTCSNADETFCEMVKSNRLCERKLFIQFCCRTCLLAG
Procedure, shortened: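 Human recombinant PACE4 made in S2 insect cells and purified. Assay buffer 20 mM Bis-Tris pH 6.5, 1 mM CaCl2, 1.8 g/L BSA. Substrate 100 µM per well, inhibitors 0–10 µM, 2 units enzyme. Fluorescence (ex 370/em 460 nm) followed in real time for 1 h. Ki from IC50 by Cheng–Prusoff; duplicate or triplicate.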

[3] = species: Homo sapiens; assay: Selectivity ratio of Ki for recombinant human furin to Ki for recombinant human PACE4
Procedure, shortened: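 Ki values came from human recombinant enzymes expressed in S2 insect cells. Furin was assayed in 100 mM HEPES pH 7.5, 1 mM CaCl2, 1 mM β-mercaptoethanol and 1.8 g/L BSA. PACE4 was assayed in 20 mM Bis-Tris pH 6.5, 1 mM CaCl2 and 1.8 g/L BSA. Substrate was pERTKR-AMC at 100 µM, with inhibitor at 0–10 µM. Fluorescence (ex 370/em 460 nm) was read for 1 h, and Ki derived by Cheng-Prusoff.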

[4] = system: DU-145; assay: Antiproliferative activity against human DU145 cells after 72 hrs by MTT assay; format: functional, cell-based; conditions: DU-145, 72 h
Procedure, shortened: (§1)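 MTT assay run 72 h. Seeding was ~1500 cells/well for DU145 and ~2500 cells/well for LNCaP, in RPMI 1640 with 5% FBS (DU145) or 10% FBS (LNCaP). Medium was changed after 24 h, then inhibitor added at 1–300 µM or 1–150 µM. MTT was added at 1 g/L final for 4 h and formazan dissolved in 2-propanol/HCl. Readings were relative to vehicle (water, 0.1% DMSO). IC50 was from at least two independent experiments.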

[5] = Drug uptake in human DU145 cells at 1 uM after 1 hr using FITC labelled compound by flow cytometric analysis relative to FITC-[betaAla]-LLLLRVKR-NH2 peptide; format: ADME, cell-based; conditions: du-145, 1 h
Procedure, shortened: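 DU145 cells were plated at 200000 per dish and grown 48 h at 37 °C. They were exposed to 1 µM N-terminally FITC-labelled peptide for 1 h at 37 °C, then trypsinized, washed and resuspended in PBS. PI at 10 µg/mL was added to gate out dead cells. Parallel tubes were quenched with 0.04% trypan blue to remove membrane-bound signal. Flow cytometry counted at least 10000 events.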

[6] = system: DU-145; assay: Antiproliferative activity against human DU145 cells up to 300 uM after 72 hrs by MTT assay relative to control; format: functional; procedure, shortened: as §1
[7] = system: LNCaP; assay: Antiproliferative activity against human LNCAP cells after 72 hrs by MTT assay; format: functional, cell-based; procedure, shortened: as §1

| Molecule | pKi [1] | pKi [2] | Ratio Ki [3] | pIC50 [4] | fold change (FC) [5] | Activity [6] | Drug uptake [5] | pIC50 [7] |
| --- | --- | --- | --- | --- | --- | --- | --- | --- |
| Ac-LLLLRVKRY-NH2 | 7.19 | 7.54 | 2 | 4.00 |  |  |  |  |
| Ac-LLLLRVKRD-NH2 | 7.13 | 7.52 | 2 | 3.64 |  |  |  |  |
| Ac-LLLLRVKRM-NH2 | 6.77 | 7.49 | 5 | 3.89 |  |  |  |  |
| CC(C)C[C@H](NC(=O)CCN)C(=O)N[C@@H](CC(C)C)C(=O)N[C@@H](CC(C)C)C(=O)N[C@@H](CC(C)C)C(=O)N[C@@H](CCCNC(=N)N)C(=O)N[C@H](C(=O)N[C@@H](CCCCN)C(=O)N[C@@H](CCCNC(=N)N)C(=O)N[C@@H](Cc1c[nH]c2ccccc12)C(N)=O)C(C)C (H-[βAla]LLLLRVKRW-NH2) |  |  |  |  | 2 |  |  |  |
| Ac-LLLLRVKRE-NH2 | 6.59 | 7.24 | 4 |  |  | <50% |  |  |
| CC(C)C[C@H](NC(=O)CCN)C(=O)N[C@@H](CC(C)C)C(=O)N[C@@H](CC(C)C)C(=O)N[C@@H](CC(C)C)C(=O)N[C@@H](CCCNC(=N)N)C(=O)N[C@H](C(=O)N[C@@H](CCCCN)C(=O)N[C@@H](CCCNC(=N)N)C(=O)N[C@@H](CCCNC(=N)N)C(N)=O)C(C)C (H-[βAla]LLLLRVKRR-NH2) |  |  |  |  |  |  | Active |  |
| Ac-LLLLRVKRH-NH2 | 6.85 | 7.48 | 4 |  |  | <50% |  |  |
| CC(=O)N[C@@H](CC(C)C)C(=O)N[C@@H](CC(C)C)C(=O)N[C@@H](CC(C)C)C(=O)N[C@@H](CC(C)C)C(=O)N[C@@H](CCCNC(=N)N)C(=O)N[C@H](C(=O)N[C@@H](CCCCN)C(=O)N[C@@H](CCCNC(=N)N)C(=O)N[C@@H](Cc1ccc(N)cc1)C(N)=O)C(C)C (Ac-LLLLRVKR[Phe(4-NH2)]-NH2) | 6.89 | 7.49 | 4 | 3.86 |  |  |  | 3.77 |
| Ac-LLLLRVKR-NH2 |  |  | 20 |  |  |  |  |  |
| Ac-LLLLRVKRG-NH2 | 6.30 | 7.36 | 11 |  |  | <50% |  |  |
| CC(=O)N[C@@H](CC(C)C)C(=O)N[C@@H](CC(C)C)C(=O)N[C@@H](CC(C)C)C(=O)N[C@@H](CC(C)C)C(=O)N[C@@H](CCCNC(=N)N)C(=O)N[C@H](C(=O)N[C@@H](CCCCN)C(=O)N[C@@H](CCCNC(=N)N)C(=O)N[C@@H](Cc1ccc(NC(=N)N)cc1)C(N)=O)C(C)C (Ac-LLLLRVKR[Phe(4-guanidino)]-NH2) | 6.85 | 7.96 | 13 | 4.08 |  |  |  | 4.04 |
| Ac-LLLLRVKRV-NH2 | 6.70 | 7.42 | 5 | 3.77 |  |  |  |  |
| Ac-LLLLRVKRF-NH2 | 7.13 | 7.70 | 4 | 4.15 |  |  |  | 3.77 |
| Ac-LLLLRVKRN-NH2 | 6.89 | 7.55 | 5 |  |  | <50% |  |  |
| Ac-LLLLRVKRP-NH2 | 6.00 | 6.60 | 4 | 3.68 |  |  |  |  |
| Ac-LLLLRVKRS-NH2 | 6.48 | 7.19 | 5 | 3.62 |  |  |  |  |
| Ac-LLLLRVKRA-NH2 | 6.68 | 7.43 | 6 | 3.80 |  |  |  |  |
| Ac-LLLLRVKRT-NH2 | 7.00 | 7.66 | 5 | 3.77 |  |  |  |  |
| Ac-LLLLRVKRQ-NH2 | 6.72 | 7.37 | 5 | 3.68 |  |  |  |  |
| CC(=O)N[C@H](CC(C)C)C(=O)N[C@@H](CC(C)C)C(=O)N[C@@H](CC(C)C)C(=O)N[C@@H](CC(C)C)C(=O)N[C@@H](CCCNC(=N)N)C(=O)N[C@H](C(=O)N[C@@H](CCCCN)C(=O)N[C@@H](CCCNC(=N)N)C(=O)NCCc1ccc(C(=N)N)cc1)C(C)C | 6.15 | 7.17 | 10 | 4.39 |  |  |  | 4.17 |
| Ac-LLLLRVKRL-NH2 | 6.00 | 6.77 | 6 | 4.05 |  |  |  |  |
